Results from ChEMBL document CHEMBL1136577, “Synthesis of 6-formyl-pyridine-2-carboxylate derivatives and their telomerase inhibitory activities” (Bioorg Med Chem Lett, 2003).

Tests used:
[1] = target: Telomerase reverse transcriptase (Homo sapiens, UniProt O14746); test: In vitro inhibitory activity of compound against telomerase
Outline: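 Telomerase activity was measured by TRAP assay. Extension products were resolved on 10% nondenaturing polyacrylamide gel, stained with SYBR Green, and band intensity quantified by image analysis. IC50 was derived from the reduction in product signal.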

A549 = test: In vitro antiproliferative activity of compound against […] (human lung caner ) cell line was determined by SRB assay; assay type: functional, cell-based
Outline: (§1)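 Cells grown for 3 days with compound, then growth read by sulforhodamine B (SRB) staining. IC50 taken as the dose giving 50% growth inhibition of the cultured cells.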

CAKI-2 = test: In vitro antiproliferative activity of compound against Caki-2 (human renal caner ) cell line was determined by SRB assay; assay type: functional, cell-based; outline: as §1
HEC-1B cell line = test: In vitro antiproliferative activity of compound against HEC-1-B (human endometrical caner ) cell line was determined by SRB assay; assay type: functional, cell-based; outline: as §1
HL-60 = test: In vitro antiproliferative activity of compound against HL-60 (human assay; assay type: functional, cell-based; outline: as §1
HT-29 = test: In vitro antiproliferative activity of compound against HT-29 (human colon caner ) cell line aws determined by SRB assay; assay type: functional, cell-based
Outline: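 Human tumour cell lines exposed to compound for 3 days, with growth measured by sulforhodamine B (SRB) staining. IC50 is the concentration that inhibits growth of 50% of the cultured cells.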

Telomerase reverse transcriptase, sequence (O14746 whole entry): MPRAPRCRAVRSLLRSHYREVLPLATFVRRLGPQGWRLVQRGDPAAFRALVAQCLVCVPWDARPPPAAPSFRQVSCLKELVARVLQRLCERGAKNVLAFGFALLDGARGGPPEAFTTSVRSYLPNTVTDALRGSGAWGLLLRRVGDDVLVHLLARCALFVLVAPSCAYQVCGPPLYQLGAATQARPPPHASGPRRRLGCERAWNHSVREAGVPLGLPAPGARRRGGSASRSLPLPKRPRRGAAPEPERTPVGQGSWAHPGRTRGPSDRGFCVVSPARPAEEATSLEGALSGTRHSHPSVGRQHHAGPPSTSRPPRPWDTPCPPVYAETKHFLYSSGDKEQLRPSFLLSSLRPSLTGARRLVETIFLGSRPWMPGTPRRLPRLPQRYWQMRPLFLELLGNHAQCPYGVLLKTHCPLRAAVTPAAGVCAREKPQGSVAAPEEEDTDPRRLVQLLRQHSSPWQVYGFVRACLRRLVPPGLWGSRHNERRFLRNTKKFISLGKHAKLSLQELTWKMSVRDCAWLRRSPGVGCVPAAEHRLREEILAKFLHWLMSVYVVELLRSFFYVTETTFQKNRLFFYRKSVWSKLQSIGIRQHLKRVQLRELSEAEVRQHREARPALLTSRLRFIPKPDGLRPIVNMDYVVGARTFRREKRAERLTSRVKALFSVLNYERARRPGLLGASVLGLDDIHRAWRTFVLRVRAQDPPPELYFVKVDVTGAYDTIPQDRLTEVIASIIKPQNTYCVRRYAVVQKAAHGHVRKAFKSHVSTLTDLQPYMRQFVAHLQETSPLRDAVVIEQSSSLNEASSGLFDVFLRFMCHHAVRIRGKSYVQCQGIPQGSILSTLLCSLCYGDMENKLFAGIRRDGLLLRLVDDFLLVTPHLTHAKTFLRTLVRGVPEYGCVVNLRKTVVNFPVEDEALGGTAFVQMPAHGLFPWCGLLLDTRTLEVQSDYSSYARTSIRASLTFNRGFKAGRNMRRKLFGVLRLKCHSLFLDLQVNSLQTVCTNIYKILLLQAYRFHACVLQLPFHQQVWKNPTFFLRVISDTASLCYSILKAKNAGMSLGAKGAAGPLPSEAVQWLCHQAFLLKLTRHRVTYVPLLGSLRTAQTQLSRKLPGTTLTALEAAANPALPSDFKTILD

Row | Compound | IC50 [1] | also measured
1 | O=Cc1cccc(C(=O)Sc2cccc(Cl)c2)n1 | 79 µM | –
2 | COc1ccccc1SC(=O)c1cccc(C=O)n1 | > 100 µM | –
3 | O=Cc1cccc(C(=O)Sc2ccc(Br)cc2)n1 | 56 µM | –
4 | CC(=O)Nc1ccc(SC(=O)c2cccc(C=O)n2)cc1 | > 100 µM | –
5 | O=Cc1cccc(C(=O)Sc2ccc(Cl)cc2)n1 | 33 µM | –
6 | COc1ccc(SC(=O)c2cccc(C=O)n2)cc1 | 91 µM | –
7 | O=Cc1cccc(C(=O)Sc2ccc(F)c(F)c2)n1 | 69 µM | –
8 | O=Cc1cccc(C(=O)Oc2ccc(Cl)c(Cl)c2)n1 | > 100 µM | –
9 | COc1cccc(SC(=O)c2cccc(C=O)n2)c1 | 76 µM | –
10 | O=Cc1cccc(C(=O)Sc2ccc(Cl)c(Cl)c2)n1 | 24 µM | IC50 (A549): 56.9 µM; IC50 (CAKI-2): > 300 µM; IC50 (HEC-1B cell line): 56.4 µM; IC50 (HL-60): 13 µM
11 | Cc1ccccc1SC(=O)c1cccc(C=O)n1 | > 100 µM | –
12 | O=Cc1cccc(C(=O)Sc2cc(Cl)ccc2Cl)n1 | 68 µM | –
13 | O=Cc1cccc(C(=O)Sc2cc(Cl)cc(Cl)c2)n1 | 64 µM | –
14 | Cc1cccc(SC(=O)c2cccc(C=O)n2)c1 | 76 µM | –
15 | Cc1ccc(SC(=O)c2cccc(C=O)n2)cc1 | > 100 µM | –
16 | N#Cc1ccc(C=O)nc1SCc1c(Cl)cccc1Cl | 77 µM | IC50 (A549): > 300 µM; IC50 (CAKI-2): > 300 µM; IC50 (HEC-1B cell line): 175 µM; IC50 (HL-60): 26.7 µM
17 | O=Cc1cccc(C(=O)Sc2ccc([N+](=O)[O-])cc2)n1 | 75 µM | –
18 | O=Cc1cccc(C(=O)Sc2ccccc2Cl)n1 | 84 µM | –
19 | O=Cc1cccc(C(=O)Sc2ccc(F)cc2)n1 | 64 µM | –
20 | O=Cc1cccc(C(=O)Sc2c(Cl)cc(Cl)cc2Cl)n1 | 50 µM | –
21 | O=Cc1cccc(C(=O)Nc2ccc(Cl)c(Cl)c2)n1 | > 100 µM | –
22 | O=Cc1cccc(C(=O)Sc2c(Cl)cccc2Cl)n1 | 79 µM | –
23 | CC[C@@]1(O)C(=O)OCc2c1cc1n(c2=O)Cc2cc3ccccc3nc2-1 [CAMPTOTHECIN] | – | IC50 (A549): 2.53 µM; IC50 (CAKI-2): 3.96 µM; IC50 (HEC-1B cell line): 8.64 µM; IC50 (HL-60): 0.066 µM; IC50 (HT-29): 1.4 µM
